# Measured values of several laboratories.
# Matrix: Caco-2
SMILES,setting,endpoint,result
CC(c1cncnc1)n1c(=S)[nH]c2ccc(Cl)cc2c1=O (centres unmarked),"10 µM, 90 min, pH 7.4",Papp A→B,45.7 ×10⁻⁶ cm/s
CC(C)NCC(O)COc1cccc2ccccc12 (centres unmarked),pH 7.4,Papp B→A,4.2 ×10⁻⁶ cm/s
O=C1CCC(N2Cc3c(ccc4c3OCC43CCN(Cc4ccccc4)CC3)C2=O)C(=O)N1 (centres unmarked),"10 µM, 2 h",Papp,19 ×10⁻⁶ cm/s
C[C@H]1O[C@@H](O[C@H]2[C@@H](O)C[C@H](O[C@H]3[C@@H](O)C[C@H](O[C@H]4CC[C@@]5(C)[C@H](CC[C@@H]6[C@@H]5C[C@@H](O)[C@]5(C)[C@@H](C7=CC(=O)OC7)CC[C@]65O)C4)O[C@@H]3C)O[C@@H]2C)C[C@H](O)[C@@H]1O,pH 7.4,Papp A→B,1.4 ×10⁻⁶ cm/s
C/C=C1/CN2CC[C@@]34c5cc(O)ccc5N(C)[C@]35OC[C@@]4(C(=O)OC)[C@H]1C[C@H]25,"10 µM, 2 h, pH 7.4",Papp A→B,28.2 ×10⁻⁶ cm/s
CC(=O)c1c(C)c2cnc(Nc3ccc(C4CCN(CCS(C)(=O)=O)CC4)cn3)nc2n(C2CCCC2)c1=O,10 µM,Papp A→B,15.4 ×10⁻⁶ cm/s
CC(C)NCC(O)COc1cccc2ccccc12 (centres unmarked),"10 µM, 2 h, pH 7.4",Papp B→A,19.5 ×10⁻⁶ cm/s
O=c1c2cc(Cl)c(CO)cc2[nH]c(=S)n1Cc1cncnc1,"10 µM, 90 min, pH 7.4",Papp B→A,27 ×10⁻⁶ cm/s
